HIF act: HIF pathway transcriptional activation; U2OS HRE-luciferase reporter, luminescence; normalized: DMSO 0%, desferrioxamine 100%; activation, % at 7.5 µM (by protocol); hit rate 0.32% among 300,000; AID 1910;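 active means mean activation of at least 10% of the iron chelator positive control signal, with at least half of replicates also reaching 10%; inconclusive means mean and replicate majority disagree about reaching 10%; inactive means mean and most replicates under 10%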
Calb FLC: C. albicans growth modulation with fluconazole | C. albicans CaCi-2 (fluconazole-resistant clinical isolate) + fluconazole, Alamar Blue growth, 48 h | growth inhibition, % (concentration not given with the values) | hit rate 0.57% among 300,000 | AID 1979;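 active means growth inhibition above about 58% in most replicates, limit read from the data, passing the limit was not always enough; inconclusive means exactly half the replicates above a set limit; inactive means most replicates below a set limit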;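 further: all wells also contain fluconazole at 8 µg/ml as a sub-toxic cotreatment; 0% = median of DMSO wells and 100% = median of geldanamycin control wells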
HSF1 inh: HSF1 inhibition. hit rate 0.77% among 300,000. NIH3T3-HGL HSE-luciferase, MG132-induced, luminescence 8 h; hits give low values. activity change, negative = inhibition, % at 7.5 µM (by protocol);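 active means more than half of replicate wells show activity change below -50%, luminescence cut by over half; inconclusive means some wells, but at most half, below -50%; inactive means no replicate well below -50%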;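 further: luciferase reports HSF-1 transcriptional activity via heat shock element; 0% = median of DMSO wells and -100% = zero luminescence signal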
T cruzi inh: blocks replication of Trypanosoma cruzi; T. cruzi beta-gal in NIH3T3, luminescence, 90 h; inhibition, % (test concentration not listed); hit rate 1.4% among 300,000;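 active means mean inhibition across valid replicates above about 55%, limit read from the data; inconclusive means mean below that limit but half or more replicates reach it; inactive means mean below it, under half of replicates reach it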;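 further: signal also drops with host cell toxicity which is not excluded here; 0% = plate median of DMSO wells and 100% = zero luminescence signal; higher percent means less beta-gal luminescence so fewer parasites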
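compound dosing = single 50 nL compound addition per well in DMSO | material = NIH/3T3 host cells with β-galactosidase reporter T. cruzi | input = 5,000 host fibroblasts per well | timing = ≥90 h infection period, 3 h prior cell attachment | read-out basis = percent inhibition of parasite-derived β-gal signal | detection = GalScreen β-gal luminescence, detergent lysis, 60 min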
HSF1 activator: increases HSF-1 driven luciferase reporter signal; NIH3T3-HGL HSF-1 luciferase reporter, MG132, 8 h; 100% = twice DMSO control signal; hit rate 1.7% among 300,000; activation, % at 9 µM; AID 504408;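 active means mean replicate activation of at least 50% with a set share of replicates each reaching 50%; inconclusive means only one of those two conditions met; inactive means mean below 50% and too few replicates reaching it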;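 further: 0% = median of the neutral control wells and 100% = twice that signal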
The depositor's hits bear a star; ? = inconclusive; · = not tested or not shown. In the library only some 4.4% were active in any assay of this set; here they are far more common.

SMILES	HIF act	Calb FLC	HSF1 inh	T cruzi inh	HSF1 activator
CCN1CCN(c2ccc(S(=O)(=O)N3CCCCC3)cc2NC(=O)c2ccc([N+](=O)[O-])o2)CC1	1	-1	15	60*	9
Cc1onc(-c2ccccc2Cl)c1C(=O)OCC(=O)Nc1cccc(S(=O)(=O)N2CCOCC2)c1	0	3	5	-13	37
C=CCNC(=O)COC(=O)c1cc(S(=O)(=O)N2CCCCC2)ccc1Cl	0	-3	3	-6	-12
COc1ccc(-c2csc(N(CCCN(C)C)C(=O)c3cccs3)n2)cc1	0	8	-1	66*	22
COc1cc2c(cc1OC)C(c1cc3cccc(C)c3[nH]c1=O)N(C(=O)c1ccco1)CC2 (stereo not drawn)	0	-4	-2	58*	12
Cc1onc(-c2c(Cl)cccc2Cl)c1C(=O)NN1CCCCCC1	0	12	-7	-10	1
CCCCSCCCNC(=O)Nc1ccc(C)c(C)c1	0	0	-5	-6	-9
CCCCCCCCCCCCCCCC[N+](C)(C)CC	1	77*	-10	35	-6
CNC(=O)c1cccc(NC(=O)c2ccccc2OCc2ccccc2)c1	0	-2	-3	4	-2
CCOc1ccc(C(=O)c2ccc([N+](=O)[O-])cc2Cl)cc1	0	36	-14	60*	-32
O=C(NCc1ccco1)c1cc(-c2ccc3c(c2)OCO3)on1	2	-7	23	-9	71*
Cc1ccc(NC(=O)Nc2ccc(F)cc2)nc1	3	5	0	9	30
CCCN(C(=O)C1CCCN(c2ncnc3c2nc2n3CCCCC2)C1)c1ccc(F)cc1 (stereo not drawn)	·	29	1	10	-4
CC(=O)N1CCN2C(=O)C1CCCC(=O)c1cc(C)ccc12 (stereo not drawn)	-1	1	0	-5	2
Cc1ccc(CNC(=O)CS(=O)(=O)Cc2nc(-c3ccccc3F)oc2C)cc1	0	3	29	-15	57*
O/N=C/C1=C(Cl)c2ccccc2CC1	0	-1	-4	-1	-6
COc1ccc(OC)c(/C=N/NC(=O)c2ccc(N(C)S(=O)(=O)c3ccccc3)cc2)c1	0	6	0	-7	30
S=C(NCCc1ccc(Cl)cc1)NC1CCCCC1	3	-3	30	20	58*
CC(C)Oc1ccccc1/C=N/NC(=O)C1CC1	0	-2	2	-14	3
Cc1ccc(C(=O)Nc2ccc(-c3csc(C)n3)cc2)cc1	3	1	22	-2	45
COc1ccc(C(=O)N(CN2CCCC2=O)c2ccc(C)cc2)cc1	0	103*	5	-2	1
O=C(COc1ccc2ccccc2c1)NNC(=O)Cc1ccccc1	0	0	0	-1	-2
c1ccc2c(Nc3nc(-c4ccncc4)nc4ccccc34)cccc2c1	0	-3	-87*	44	-90
CC1=C(C)CC(C(=O)NCc2c(F)cccc2Cl)C(C(=O)O)C1 (stereo not drawn)	0	-5	-9	-2	-4
COc1cc(C2CC(=O)c3cnc(N4CCN(Cc5ccccc5)CC4)nc3C2)cc(OC)c1OC (stereo not drawn)	0	-9	-4	0	-7
SMILES	HIF act	Calb FLC	HSF1 inh	T cruzi inh	HSF1 activator
Cc1cccc(-n2cc(-c3ccc([N+](=O)[O-])cc3)[nH]c2=S)c1	3	-6	28	-9	71*
O=c1c2ccccc2sn1-c1ccc(S(=O)(=O)N2CCCC2)cc1	0	10	-2	63*	-11
COc1ccccc1CNC(=O)C1CCN(S(=O)(=O)c2ccc3c(c2)NC(=O)CO3)CC1	0	1	3	0	18
N=c1c(C(=O)NCCc2ccccc2)cc2c(=O)n3ccccc3nc2n1Cc1ccco1	1	3	46	11	75*
N#C/C(=C/c1cn(-c2ccccc2)nc1-c1cccc(OCc2ccccc2)c1)C(=O)NCCCn1ccnc1	0	1	-1	60*	10
CC(=O)Nc1ccc(NC(=O)Nc2ccc(C)cc2C)cc1	0	21	1	0	23
O=C(NNc1nc2ccccc2s1)c1ccc(F)cc1	·	0	·	2	·
O=C(O)CCCCCN1C(=O)CSC1=S	-3	46	-26	39	-32
CC(C)Oc1cccc(C(=O)NC(=S)Nc2cccnc2)c1	1	0	6	-12	39
COc1ccc(-c2nc(-c3ccccc3)c(-c3cc([N+](=O)[O-])ccc3C)[nH]2)cc1O	0	25	9	-7	17
CCn1c2ccccc2c2cc(NC(=O)c3cc(OC)c(OC)c(OC)c3)ccc21	-56	14	-6	57*	0
Cc1snc(SCC(=O)N/N=C(\N)COc2cccc(C(F)(F)F)c2)c1C#N	?	-12	8	-5	30
C=CC[n+]1c(-c2ccc(C)cc2)csc1Nc1c(C)n(C)n(-c2ccccc2)c1=O	0	-27	3	65*	19
Cc1cc(C)c2sc(N(CCCN(C)C)C(=O)c3ccc(S(=O)(=O)N(C)C4CCCCC4)cc3)nc2c1	-4	-4	2	55*	2
COc1ccc2c(c1)CCC1=C2NC(=S)NC1c1ccc(N(C)C)cc1 (stereo not drawn)	2	4	3	66*	3
COc1cccc(-c2ccc(=O)n(CC(=O)Nc3ccc(S(=O)(=O)NCC(C)C)cc3)n2)c1	0	0	-12	11	-23
O=C(Nc1cc(C(F)(F)F)ccc1-n1cncn1)c1ccc(-c2ccccc2)cc1	0	30	-2	74*	-2
Cc1cc2c(=O)n(C)c(SCC(=O)Nc3ccccc3C)nc2s1	0	-3	14	1	13
S=C(Nc1ccccc1)N1CCCCCC1	2	-3	26	-3	55*
Cc1ccc(-c2cc(C(=O)Nc3cccnc3)c3ccccc3n2)o1	0	-15	34	-6	52*
CCc1ccc(C(=O)c2oc3nc(C)cc(C)c3c2N)cc1	0	-20	-3	-14	-4
Cc1oc(/C=N/NC(=O)CC2(C)OCCO2)cc1Br	0	-2	-53*	-3	-62
O=C(Nc1cccc([N+](=O)[O-])c1)Nc1ccc2c(c1)CCC2	5	-14	4	57*	13
Cc1cccc(NC(=S)c2nc3ccccc3s2)c1	1	-2	0	-15	15
COc1cc(N)ccc1C(=O)O	2	17	-60*	-7	-62
Cc1ccc(NC(=S)Nc2ccccn2)cc1C	3	-7	25	-17	40

Screening results (PubChem)
